Measurements: ChEMBL document CHEMBL1139884, “Structure-based design, synthesis, and A-site rRNA cocrystal complexes of functionally novel aminoglycoside antibiotics: C2" ether analogues of paromomycin” (2007)
Values after ≈ are worked out from the molar mass of the structure shown. Active and inactive are the calls of the source. The calls are words filed in the database; no cut-off is given here.

Experiments:
Staphylococcus aureus [1] = experiment: Septicemia protection in Staphylococcus aureus Smith infected sc dosed BALB/c mouse after 2 weeks; assay type: functional; details: 336 h
In short: (§1)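 Female Balb/c mice (16-18 g), acclimated one week, 10 per group. Infection IP with 0.5 mL of 10^6 S. aureus (mouse-passaged Smith strain) in 10% hog gastric mucin. Compound dissolved in water, given subcutaneously in 0.5 mL at 1 h and 3 h post-infection as serial 2-fold dilutions from 75 to 0.125 mg/kg. Amikacin and neomycin served as control groups. Moribund mice counted per group; observation over two weeks.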

Mus musculus [2] = experiment: Survival of Staphylococcus aureus Smith infected BALB/c mouse assessed as septicemia protection at 4.7 mg/kg, sc administered at 1 hr and 3 hrs postinfection after 2 weeks; assay type: functional, organism-based; design: dose 4.7 mg/kg; in short: as §1
Mus musculus [3] = experiment: Survival of Staphylococcus aureus Smith infected BALB/c mouse assessed as septicemia protection at 0.50 mg/kg, sc administered at 1 hr and 3 hrs postinfection after 2 weeks; assay type: functional, organism-based; design: dose 0.5 mg/kg; in short: as §1
Mus musculus [4] = experiment: Survival of Staphylococcus aureus Smith infected BALB/c mouse assessed as septicemia protection at 38 mg/kg, sc administered at 1 hr and 3 hrs postinfection after 2 weeks; assay type: functional, organism-based; design: dose 38 mg/kg; in short: as §1
Mus musculus [5] = experiment: Survival of Staphylococcus aureus Smith infected BALB/c mouse assessed as septicemia protection at 19 mg/kg, sc administered at 1 hr and 3 hrs postinfection after 2 weeks; assay type: functional, organism-based; design: dose 19 mg/kg; in short: as §1
Mus musculus [6] = experiment: Survival of Staphylococcus aureus Smith infected BALB/c mouse assessed as septicemia protection at 1.2 mg/kg, sc administered at 1 hr and 3 hrs postinfection after 2 weeks; assay type: functional, organism-based; design: dose 1.2 mg/kg; in short: as §1
Staphylococcus aureus [7] = experiment: Antimicrobial activity against Staphylococcus aureus ATCC 13709 after 20 to 24 hrs; assay type: functional
In short: (§2)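 Broth microdilution in duplicate; compound in 2.5% DMSO in water, overnight culture added to a final inoculum of about 10^2-10^3 CFU/well. Growth read as A595 after 20-24 h at 37°C, relative to a no-compound well. MIC reported as a range: complete inhibition at the higher concentration, viable cells at the lower. Ampicillin and tetracycline are the positive controls.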

Escherichia coli = experiment: Antimicrobial activity against Escherichia coli ATCC 25922 after 20 to 24 hrs; assay type: functional; in short: as §2
Mus musculus [8] = experiment: Survival of Staphylococcus aureus Smith infected BALB/c mouse assessed as septicemia protection at 9.4 mg/kg, sc administered at 1 hr and 3 hrs postinfection after 2 weeks; assay type: functional, organism-based; design: dose 9.4 mg/kg; in short: as §1
Mus musculus [9] = experiment: Survival of Staphylococcus aureus Smith infected BALB/c mouse assessed as septicemia protection at 2.3 mg/kg, sc administered at 1 hr and 3 hrs postinfection after 2 weeks; assay type: functional, organism-based; design: dose 2.3 mg/kg; in short: as §1
Mus musculus [10] = experiment: Survival of Staphylococcus aureus Smith infected BALB/c mouse assessed as septicemia protection at 75 mg/kg, sc administered at 1 hr and 3 hrs postinfection after 2 weeks; assay type: functional, organism-based; design: dose 75 mg/kg; in short: as §1

SMILES	MIC (Staphylococcus aureus [7])	MIC (Escherichia coli)	other results
NC[C@@H]1O[C@H](O[C@H]2[C@@H](OCCNCCc3ccccc3)[C@H](O[C@@H]3[C@@H](O)[C@H](N)C[C@H](N)[C@H]3O[C@H]3O[C@H](CO)[C@@H](O)[C@H](O)[C@H]3N)O[C@@H]2CO)[C@H](N)[C@@H](O)[C@@H]1O	0.3 µg/mL (≈ 0.393 µM)	3 µg/mL (≈ 3.93 µM)	ED90 (Staphylococcus aureus [1]): 0.25 mg/kg; Activity (Mus musculus [2]): Active; Activity (Mus musculus [3]): Active; Activity (Mus musculus [4]): Active; Activity (Mus musculus [5]): Active; Activity (Mus musculus [6]): Active
NC[C@@H]1O[C@H](O[C@H]2[C@@H](OCCNCc3cccnc3)[C@H](O[C@@H]3[C@@H](O)[C@H](N)C[C@H](N)[C@H]3O[C@H]3O[C@H](CO)[C@@H](O)[C@H](O)[C@H]3N)O[C@@H]2CO)[C@H](N)[C@@H](O)[C@@H]1O	< 1.5 µg/mL	12 µg/mL (≈ 16 µM)	Activity (Mus musculus [2]): Active; Activity (Mus musculus [4]): Active; Activity (Mus musculus [8]): Active; Activity (Mus musculus [5]): Active; Activity (Mus musculus [9]): Active; Activity (Mus musculus [6]): Active; Activity (Mus musculus [10]): Active
NC[C@@H]1O[C@H](O[C@H]2[C@@H](OCCNCCc3cc(C(F)(F)F)cc(C(F)(F)F)c3)[C@H](O[C@@H]3[C@@H](O)[C@H](N)C[C@H](N)[C@H]3O[C@H]3O[C@H](CO)[C@@H](O)[C@H](O)[C@H]3N)O[C@@H]2CO)[C@H](N)[C@@H](O)[C@@H]1O	2.5 µg/mL (≈ 2.78 µM)	> 10 µg/mL	
NCCO[C@H]1[C@H](O[C@@H]2[C@@H](O)[C@H](N)C[C@H](N)[C@H]2O[C@H]2O[C@H](CO)[C@@H](O)[C@H](O)[C@H]2N)O[C@H](CO)[C@H]1O	12 µg/mL (≈ 24.1 µM)	6 µg/mL (≈ 12 µM)	
NC[C@@H]1O[C@H](O[C@H]2[C@@H](O)[C@H](O[C@@H]3[C@@H](O)[C@H](N)C[C@H](N)[C@H]3O[C@H]3O[C@H](CO)[C@@H](O)[C@H](O)[C@H]3N)O[C@@H]2CO)[C@H](N)[C@@H](O)[C@@H]1O [PAROMOMYCIN]	1 µg/mL (≈ 1.62 µM)	3 µg/mL (≈ 4.87 µM)	
CC(=O)N(CCO[C@H]1[C@H](O[C@@H]2[C@@H](O)[C@H](N)C[C@H](N)[C@H]2O[C@H]2O[C@H](CO)[C@@H](O)[C@H](O)[C@H]2N)O[C@H](CO)[C@H]1O[C@H]1O[C@@H](CN)[C@@H](O)[C@H](O)[C@H]1N)CCc1ccccc1	1 µg/mL (≈ 1.24 µM)	10 µg/mL (≈ 12.4 µM)	
NC[C@@H]1O[C@H](O[C@H]2[C@@H](OCCNc3cnc4ccccc4c3)[C@H](O[C@@H]3[C@@H](O)[C@H](N)C[C@H](N)[C@H]3O[C@H]3O[C@H](CO)[C@@H](O)[C@H](O)[C@H]3N)O[C@@H]2CO)[C@H](N)[C@@H](O)[C@@H]1O	1 µg/mL (≈ 1.27 µM)	12 µg/mL (≈ 15.3 µM)	
NC[C@@H]1O[C@H](O[C@H]2[C@@H](OCCNCc3nc4ccccc4[nH]3)[C@H](O[C@@H]3[C@@H](O)[C@H](N)C[C@H](N)[C@H]3O[C@H]3O[C@H](CO)[C@@H](O)[C@H](O)[C@H]3N)O[C@@H]2CO)[C@H](N)[C@@H](O)[C@@H]1O	> 100 µg/mL	> 100 µg/mL	
NC[C@@H]1O[C@H](O[C@H]2[C@@H](OCCNCCc3ccc4ccccc4c3)[C@H](O[C@@H]3[C@@H](O)[C@H](N)C[C@H](N)[C@H]3O[C@H]3O[C@H](CO)[C@@H](O)[C@H](O)[C@H]3N)O[C@@H]2CO)[C@H](N)[C@@H](O)[C@@H]1O	1 µg/mL (≈ 1.23 µM)	10 µg/mL (≈ 12.3 µM)	
NC[C@@H]1O[C@H](O[C@H]2[C@@H](OCCO)[C@H](O[C@@H]3[C@@H](O)[C@H](N)C[C@H](N)[C@H]3O[C@H]3O[C@H](CO)[C@@H](O)[C@H](O)[C@H]3N)O[C@@H]2CO)[C@H](N)[C@@H](O)[C@@H]1O	12 µg/mL (≈ 18.2 µM)	12 µg/mL (≈ 18.2 µM)	
NCCCNCCO[C@H]1[C@H](O[C@@H]2[C@@H](O)[C@H](N)C[C@H](N)[C@H]2O[C@H]2O[C@H](CO)[C@@H](O)[C@H](O)[C@H]2N)O[C@H](CO)[C@H]1O	6 µg/mL (≈ 10.8 µM)	6 µg/mL (≈ 10.8 µM)	
NC[C@@H]1O[C@H](O[C@H]2[C@@H](OCCNCCCCc3ccccc3)[C@H](O[C@@H]3[C@@H](O)[C@H](N)C[C@H](N)[C@H]3O[C@H]3O[C@H](CO)[C@@H](O)[C@H](O)[C@H]3N)O[C@@H]2CO)[C@H](N)[C@@H](O)[C@@H]1O	3 µg/mL (≈ 3.79 µM)	10 µg/mL (≈ 12.6 µM)	
NC[C@@H]1O[C@H](O[C@H]2[C@@H](OCCNC3CCCCC3)[C@H](O[C@@H]3[C@@H](O)[C@H](N)C[C@H](N)[C@H]3O[C@H]3O[C@H](CO)[C@@H](O)[C@H](O)[C@H]3N)O[C@@H]2CO)[C@H](N)[C@@H](O)[C@@H]1O	3 µg/mL (≈ 4.05 µM)	3 µg/mL (≈ 4.05 µM)	
NC[C@@H]1O[C@H](O[C@H]2[C@@H](OCCNCCCc3ccccc3)[C@H](O[C@@H]3[C@@H](O)[C@H](N)C[C@H](N)[C@H]3O[C@H]3O[C@H](CO)[C@@H](O)[C@H](O)[C@H]3N)O[C@@H]2CO)[C@H](N)[C@@H](O)[C@@H]1O	0.6 µg/mL (≈ 0.772 µM)	3 µg/mL (≈ 3.86 µM)	
CCCCCCCCN(CCCCCCCC)CCO[C@H]1[C@H](O[C@H]2C(O[C@H]3O[C@H](CO)[C@@H](O)[C@H](O)[C@H]3N)[C@@H](N)C[C@@H](N)[C@@H]2O)O[C@H](CO)[C@H]1O[C@H]1O[C@@H](CN)[C@@H](O)[C@H](O)[C@H]1N (some centres not stated)	1.2 µg/mL (≈ 1.36 µM)	5 µg/mL (≈ 5.66 µM)	
NC[C@@H]1O[C@H](O[C@H]2[C@@H](OCCNCCc3ccc(-c4ccccc4)cc3)[C@H](O[C@@H]3[C@@H](O)[C@H](N)C[C@H](N)[C@H]3O[C@H]3O[C@H](CO)[C@@H](O)[C@H](O)[C@H]3N)O[C@@H]2CO)[C@H](N)[C@@H](O)[C@@H]1O	5 µg/mL (≈ 5.96 µM)	20 µg/mL (≈ 23.8 µM)	
NC[C@@H]1O[C@H](O[C@H]2[C@@H](OCCNc3cccnc3)[C@H](O[C@@H]3[C@@H](O)[C@H](N)C[C@H](N)[C@H]3O[C@H]3O[C@H](CO)[C@@H](O)[C@H](O)[C@H]3N)O[C@@H]2CO)[C@H](N)[C@@H](O)[C@@H]1O	< 1.5 µg/mL	12 µg/mL (≈ 16.3 µM)	
NC[C@@H]1O[C@H](O[C@H]2[C@@H](OCCNC3CCCNC3)[C@H](O[C@@H]3[C@@H](O)[C@H](N)C[C@H](N)[C@H]3O[C@H]3O[C@H](CO)[C@@H](O)[C@H](O)[C@H]3N)O[C@@H]2CO)[C@H](N)[C@@H](O)[C@@H]1O (some centres not stated)	3 µg/mL (≈ 4.04 µM)	1.5 µg/mL (≈ 2.02 µM)	
NC[C@@H]1O[C@H](O[C@H]2[C@@H](OCCOCCCc3ccccc3)[C@H](O[C@@H]3[C@@H](O)[C@H](N)C[C@H](N)[C@H]3O[C@H]3O[C@H](CO)[C@@H](O)[C@H](O)[C@H]3N)O[C@@H]2CO)[C@H](N)[C@@H](O)[C@@H]1O	5 µg/mL (≈ 6.43 µM)	20 µg/mL (≈ 25.7 µM)	
NC[C@@H]1O[C@H](O[C@H]2[C@@H](OCCNCCN3C(=O)c4cccc5cccc(c45)C3=O)[C@H](O[C@@H]3[C@@H](O)[C@H](N)C[C@H](N)[C@H]3O[C@H]3O[C@H](CO)[C@@H](O)[C@H](O)[C@H]3N)O[C@@H]2CO)[C@H](N)[C@@H](O)[C@@H]1O	10 µg/mL (≈ 11.3 µM)	> 40 µg/mL	
NC[C@@H]1O[C@H](O[C@H]2[C@@H](OCCNCCc3ccc(C(F)(F)F)cc3)[C@H](O[C@@H]3[C@@H](O)[C@H](N)C[C@H](N)[C@H]3O[C@H]3O[C@H](CO)[C@@H](O)[C@H](O)[C@H]3N)O[C@@H]2CO)[C@H](N)[C@@H](O)[C@@H]1O	0.6 µg/mL (≈ 0.722 µM)	5 µg/mL (≈ 6.02 µM)	
NC[C@@H]1O[C@H](O[C@H]2[C@@H](OCCNCCc3cccnc3)[C@H](O[C@@H]3[C@@H](O)[C@H](N)C[C@H](N)[C@H]3O[C@H]3O[C@H](CO)[C@@H](O)[C@H](O)[C@H]3N)O[C@@H]2CO)[C@H](N)[C@@H](O)[C@@H]1O	< 1.5 µg/mL	12 µg/mL (≈ 15.7 µM)	
